How the values were obtained:
[1] = target: T1, M-phase inducer phosphatase 3 (Homo sapiens) (UniProt P30307); test: Percent inhibition of cell division cycle 25 degree C at 50 uM
T1 sequence (whole entry): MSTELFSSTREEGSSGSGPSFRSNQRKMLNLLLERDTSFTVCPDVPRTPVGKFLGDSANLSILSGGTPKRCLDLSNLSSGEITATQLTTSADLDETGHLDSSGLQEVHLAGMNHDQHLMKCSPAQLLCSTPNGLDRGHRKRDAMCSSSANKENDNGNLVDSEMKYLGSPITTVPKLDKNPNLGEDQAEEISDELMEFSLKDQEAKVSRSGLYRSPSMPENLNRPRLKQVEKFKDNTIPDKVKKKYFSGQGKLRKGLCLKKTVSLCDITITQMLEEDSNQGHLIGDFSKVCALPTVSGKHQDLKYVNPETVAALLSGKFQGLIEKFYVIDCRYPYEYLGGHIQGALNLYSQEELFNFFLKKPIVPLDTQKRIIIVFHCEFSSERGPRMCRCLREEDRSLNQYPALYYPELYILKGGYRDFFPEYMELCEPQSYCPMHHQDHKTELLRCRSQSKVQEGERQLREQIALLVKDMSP
Procedure, shortened: (§1)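 Single-point screen at 50 μM inhibitor against Cdc25A, Cdc25B or Cdc25C with 50 μM 3-O-methylfluorescein phosphate, product followed at 477 nm in time-dependent assays. Activity was compared with a simultaneous no-inhibitor control, and selected compounds were run in duplicate (average error ±7%).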

[2] = target: T2, M-phase inducer phosphatase 1 (Homo sapiens) (UniProt P30304); test: Percent inhibition of cell division cycle 25A at 50 uM; procedure, shortened: as §1
T2 sequence (whole entry): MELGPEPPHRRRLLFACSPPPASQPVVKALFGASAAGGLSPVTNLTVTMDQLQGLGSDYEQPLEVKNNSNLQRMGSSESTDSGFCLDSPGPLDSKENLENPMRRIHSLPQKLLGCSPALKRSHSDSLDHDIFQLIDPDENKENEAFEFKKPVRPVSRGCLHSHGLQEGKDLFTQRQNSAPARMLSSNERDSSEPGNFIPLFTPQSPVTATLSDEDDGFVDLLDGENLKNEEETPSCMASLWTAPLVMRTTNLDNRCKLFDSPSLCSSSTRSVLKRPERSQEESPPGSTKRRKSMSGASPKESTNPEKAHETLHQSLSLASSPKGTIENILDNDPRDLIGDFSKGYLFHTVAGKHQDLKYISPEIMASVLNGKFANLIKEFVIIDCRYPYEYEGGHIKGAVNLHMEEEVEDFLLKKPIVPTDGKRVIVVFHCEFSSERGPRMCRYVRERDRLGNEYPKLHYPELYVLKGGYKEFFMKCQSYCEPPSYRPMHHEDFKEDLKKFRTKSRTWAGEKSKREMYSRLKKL

[3] = target: T3, M-phase inducer phosphatase 2 (Homo sapiens) (UniProt P30305); test: Percent inhibition of cell division cycle 25B at 50 uM; procedure, shortened: as §1
T3 sequence (whole entry): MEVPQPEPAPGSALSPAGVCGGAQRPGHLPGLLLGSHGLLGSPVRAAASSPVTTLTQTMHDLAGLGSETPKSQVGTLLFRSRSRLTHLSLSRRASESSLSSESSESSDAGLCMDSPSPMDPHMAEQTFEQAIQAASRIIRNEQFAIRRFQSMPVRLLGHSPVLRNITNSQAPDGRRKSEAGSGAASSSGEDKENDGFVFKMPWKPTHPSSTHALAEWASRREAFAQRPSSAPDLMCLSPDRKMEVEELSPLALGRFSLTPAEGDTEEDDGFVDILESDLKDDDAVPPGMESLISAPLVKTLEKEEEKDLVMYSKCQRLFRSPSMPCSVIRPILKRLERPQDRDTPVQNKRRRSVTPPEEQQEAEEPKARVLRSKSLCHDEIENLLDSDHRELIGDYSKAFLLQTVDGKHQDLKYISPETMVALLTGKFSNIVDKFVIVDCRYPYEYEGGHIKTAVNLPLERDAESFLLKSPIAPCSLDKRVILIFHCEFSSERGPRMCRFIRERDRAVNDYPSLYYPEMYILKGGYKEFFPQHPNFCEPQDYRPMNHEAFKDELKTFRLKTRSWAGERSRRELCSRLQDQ

| Structure (SMILES) | inhibition [1] [%] | inhibition [2] [%] | inhibition [3] [%] |
| --- | --- | --- | --- |
| O=C1C=C(O)C(=O)C(c2c[nH]c3cccc(Br)c23)=C1O | 54 | 51 | 6 |
| O=C1C=C(O)C(=O)C(c2c[nH]c3cccc(F)c23)=C1O | 0 | 20 | 5 |
| Cc1ccc2[nH]c(C)c(C3=C(O)C(O)=CC(=O)C3=O)c2c1 | 25 | 18 | 20 |
| COc1ccc2[nH]c(C)c(C3=C(O)C(O)=CC(=O)C3=O)c2c1 | 31 | 0 | 0 |
| O=C1C=C(O)C(=O)C(c2c[nH]c3ccc(Cl)cc23)=C1O | 45 | 59 | 32 |
| Cn1cc(C2=C(O)C(O)=CC(=O)C2=O)c2ccccc21 | 19 | 18 | 42 |
| COc1cc2[nH]cc(C3=C(O)C(O)=CC(=O)C3=O)c2cc1OC | 20 | 54 | 19 |
| O=C1C=C(O)C(=O)C(c2c[nH]c3cc(F)ccc23)=C1O | 48 | 97 | 90 |
| Cc1ccc2c(C3=C(O)C(O)=CC(=O)C3=O)c(C)[nH]c2c1 | 0 | 0 | 16 |
| CC1(c2[nH]c3ccccc3c2C2=C(O)C(O)=CC(=O)C2=O)CC1 | 0 | 0 | 17 |
| O=C1C=C(O)C(=O)C(c2c[nH]c3c(F)cccc23)=C1O | 68 | 100 | 67 |
| Cc1cccc2c(C3=C(O)C(O)=CC(=O)C3=O)c[nH]c12 | 1 | 0 | 0 |
| COc1cccc2[nH]cc(C3=C(O)C(O)=CC(=O)C3=O)c12 | 19 | 40 | 21 |
| Cc1[nH]c2ccccc2c1C1=C(O)C(O)=CC(=O)C1=O | 5 | 24 | 9 |
| CC(C)c1[nH]c2ccccc2c1C1=C(O)C(O)=CC(=O)C1=O | 0 | 7 | 13 |
| O=C1C=C(O)C(=O)C(c2c[nH]c3cccc(OCc4ccccc4)c23)=C1O | 2 | 48 | 0 |
| O=C1C=C(O)C(=O)C(c2c[nH]c3c(Br)cccc23)=C1O | 11 | 11 | 45 |
| Cc1[nH]c2ccc(Cl)cc2c1C1=C(O)C(O)=CC(=O)C1=O | 30 | 0 | 42 |
| C=CC(C)(C)c1[nH]c2ccccc2c1C1=C(O)C(O)=CC(=O)C1=O | 21 | 12 | 0 |
| O=C1C=C(O)C(=O)C(c2c[nH]c3c(Cl)cccc23)=C1O | 54 | 0 | 23 |
| Cc1ccc2c(C3=C(O)C(O)=CC(=O)C3=O)c[nH]c2c1 | 28 | 66 | 16 |
| O=C1C=C(O)C(=O)C(c2c[nH]c3cc4c(cc23)OCO4)=C1O | 63 | 99 | 88 |
| O=C1C=C(O)C(=O)C(c2c[nH]c3ccc(F)cc23)=C1O | 23 | 39 | 32 |
| O=C1C=C(O)C(=O)C(c2c[nH]c3cc(OCc4ccccc4)ccc23)=C1O | 92 | 82 | 97 |
| COc1ccc2[nH]cc(C3=C(O)C(O)=CC(=O)C3=O)c2c1 | 0 | 0 | 0 |
| Cc1cccc2[nH]cc(C3=C(O)C(O)=CC(=O)C3=O)c12 | 28 | 39 | 9 |
| CC1(c2[nH]c3ccccc3c2C2=C(O)C(O)=CC(=O)C2=O)CCCCC1 | 22 | 44 | 11 |
| CCc1[nH]c2ccccc2c1C1=C(O)C(O)=CC(=O)C1=O | 14 | 15 | 36 |
